dFosB activator – enhances mouse delta FosB homodimer DNA binding; P13346; purified delta FosB, TAMRA-CDK5 oligo fluorescence polarization; percent of positive-control signal above neutral wells; activation, % at 25 µM; 340,000 compounds, 0.99% hits; AID 493131;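 active = mean activation above about 17%, with every replicate also reaching it, limit read from the data, passing the limit was not always enough; inconclusive = only one of the two conditions met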
CAL PDZ FP-1 – human CAL PDZ-peptide interaction inhibition; Q9HD26; purified CAL PDZ, TMR-peptide fluorescence polarization, 1 h; inhibition, % at 20 µM; 330,000 compounds, 0.02% hits;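 active = highest replicate inhibition of at least 40%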
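Control set: unlabelled peptide and DMSO controls / Material: purified CerCALP PDZ construct / Timing: 1 h incubation at room temperature before polarization reading / Doses: 20 µM, one dose / Detection: fluorescence polarization (mP)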
SR-BI DiI-HDL act – enhances SR-BI lipid uptake from DiI-HDL; 320,000 compounds, 0.096% hits; CHO ldlA[mSR-BI] cells, DiI-HDL uptake fluorescence, 3 h; 100 = double the neutral-control signal; activation, % at 12.5 µM; AID 504775;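 active = mean replicate activation of at least 60% and every replicate at or above 60%; inconclusive = mean or all-replicate condition met, but not both; inactive = mean below 60% and not all replicates reaching 60%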
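system = CHO ldlA[mSR-BI] cells, LDL receptor-null, SR-BI overexpressing | medium = Ham's F12 with 0.5% BSA, HEPES 25 mM, pH 7.4 | probe or stimulus = DiI-HDL 10 µg/mL | compound dosing = single-point compound dose | incubation = compound exposure 3 h, 37 °C | technique = DiI fluorescence, bottom read | read-out = cell-associated DiI fluorescence as measure of HDL uptake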
CAL PDZ FP-2 – blocks peptide binding to the human CAL PDZ domain | inhibition, % at 24.9 µM | Q9HD26 | purified CAL PDZ, TMR-peptide fluorescence polarization, 1 h | AID 602252 | 300,000 compounds, 0.92% hits;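 active = mean inhibition of at least 30% with at least half of replicates also reaching 30%; inconclusive = no clear call, values can overlap the other calls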
SR-BI DiI inh – inhibitors of mouse SR-BI mediated HDL lipid uptake. Q61009. ldlA[mSR-BI] CHO cells, DiI-HDL uptake fluorescence, 3 h. inhibition, % at 12.5 µM. 320,000 compounds, 0.96% hits. AID 488896;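 active = mean replicate inhibition of at least 70% and a set share of replicates each scoring 70 or more; inconclusive = meets just one of the two criteria; inactive = fails both criteria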
Target sequence (Q61009 whole entry, looked up): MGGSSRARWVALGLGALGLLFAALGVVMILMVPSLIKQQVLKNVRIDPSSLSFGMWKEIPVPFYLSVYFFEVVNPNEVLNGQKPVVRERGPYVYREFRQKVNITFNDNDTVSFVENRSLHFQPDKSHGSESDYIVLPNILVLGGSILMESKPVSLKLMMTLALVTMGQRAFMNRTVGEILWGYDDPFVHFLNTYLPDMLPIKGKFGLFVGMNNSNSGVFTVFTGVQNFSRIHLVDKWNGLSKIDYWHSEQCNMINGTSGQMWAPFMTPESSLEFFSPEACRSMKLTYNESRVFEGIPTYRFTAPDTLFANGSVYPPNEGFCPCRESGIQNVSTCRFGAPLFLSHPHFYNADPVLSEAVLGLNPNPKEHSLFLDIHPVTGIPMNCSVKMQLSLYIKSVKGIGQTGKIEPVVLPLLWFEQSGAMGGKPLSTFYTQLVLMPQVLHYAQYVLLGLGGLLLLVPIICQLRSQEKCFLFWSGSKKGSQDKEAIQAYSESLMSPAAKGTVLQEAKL
Numbers stand for hits; . = inactive; ? = inconclusive; / = no result shown. Sampled rows, rich in hits. Any-hit rate of the full collection: about 2.8%.

SMILES | dFosB activator | CAL PDZ FP-1 | SR-BI DiI-HDL act | CAL PDZ FP-2 | SR-BI DiI inh
Cc1c(C(=O)CN2CCSCC2)c2ccccc2n1C | . | . | . | . | .
Cc1cc(C)cc(N(CCC#N)C(=O)CSc2ncnc3sccc23)c1 | . | . | . | . | .
CC(OC(=O)c1cc(S(=O)(=O)N2CCOCC2)ccc1Br)C(=O)N1CCOCC1 (centres undefined) | . | . | . | 43 | .
CCC(C)c1ccc(OCc2ccc(C(=O)O)o2)cc1 (centres undefined) | . | . | . | . | .
COC(CNS(=O)(=O)c1cc2c3c(c1)CCN3C(=O)CC2)OC | . | . | . | 48 | .
CC(C)CNS(=O)(=O)c1cc2c3c(c1)CCC(=O)N3CCC2 | . | . | . | . | .
Cc1csc(NC(=O)CN2C(=O)COc3ccc(Cl)cc32)n1 | 29 | . | . | . | .
CCOC(=O)COc1ccccc1/C=N\NC(=O)c1cc2c(ccc3ccccc32)o1 | . | . | . | . | .
CC(=O)NCCC(=O)N(Cc1ccccc1)c1nc2c(C)cccc2s1 | . | . | . | . | .
CC(=O)c1ccc(NC(=O)COC(=O)CCC(=O)c2cccs2)cc1 | . | . | 270 | . | .
O=C(NCc1cccs1)C1CCCN1S(=O)(=O)c1ccccc1F (centres undefined) | . | / | . | 86 | .
COc1cc(OC)cc(-c2sc3ccc(OC)cc3c2C#CCCO)c1 | . | . | . | . | 76
C/C(Cl)=C\Cn1c(O)c(N=NC(N)=S)c2ccccc21 | . | . | . | 76 | .
Cc1ccc(NC(=O)CC2S/C(=N/N=C3/NC(=O)CS3)NC2=O)cc1 (centres undefined) | . | . | . | . | .
O=C(COC(=O)CCN1C(=O)c2ccccc2C1=O)Nc1ccc(S(=O)(=O)N2CCCC2)cc1 | . | . | . | . | .
CC1CCN(C(=O)C(C)Sc2nc(-c3ccccc3)cc(C(F)(F)F)n2)CC1 (centres undefined) | . | . | . | . | 87
CN(C)CCCn1c(=S)[nH]c2sc3c(c2c1=O)CCCC3 | . | . | . | 49 | .
Cc1ccc2nc3c(cc2c1)c(NC(=O)c1ccccn1)nn3CC(C)C | . | . | . | . | .
O=C1CCCCN1CC(=O)N1CCCC(Nc2ccc(F)cc2)C1 (centres undefined) | . | . | . | . | .
COc1ccc2c(c1)CCc1cc(C(=O)N3CCN(c4ccc(N5CCOCC5)nn4)CC3)sc1-2 | . | . | . | / | 77
O=C(N/N=C/c1cc([N+](=O)[O-])ccc1O)c1ccc2c(c1)OCCO2 | . | . | . | . | 130.9
CCOc1ccc(NS(=O)(=O)c2ccc(C(=O)N(C)CC(=O)Nc3ccc(C)cc3)cc2)cc1 | . | . | . | . | .
CN(C1CCCCC1)S(=O)(=O)c1ccc2[nH]c(=O)oc2c1 | . | . | / | . | /
CCOc1cccc(/C=N/NC(=S)Nc2cc(S(=O)(=O)N3CCOCC3)ccc2N2CCOCC2)c1O | . | . | . | . | 93.5
COc1cc(OC)c(NC(=O)c2cncn2-c2ccc(F)cc2)cc1Cl | . | . | . | . | 72
SMILES | dFosB activator | CAL PDZ FP-1 | SR-BI DiI-HDL act | CAL PDZ FP-2 | SR-BI DiI inh
O=C(CCN1C(=O)c2cccc3cccc(c23)C1=O)N1CCN(Cc2ccc3c(c2)OCO3)CC1 | . | / | . | . | 74
CCOc1ccccc1NC(=O)C1CCN(C(=O)Cc2ccccc2)CC1 | . | . | . | 56 | .
COc1ccc(-c2[nH]c(-c3cc(OC)c4c(c3)OCO4)nc2-c2ccccc2)cc1 | . | . | . | . | 88
COc1ccc2c(C#CCCO)c(-c3ccc(S(C)(=O)=O)cc3)sc2c1 | . | . | . | . | 83
O=[N+]([O-])c1cccc(-c2ccc(/C=N/Nc3nc(N4CCCCC4)nc(N4CCCCC4)n3)o2)c1 | . | . | . | . | 84
CCC1(c2ccc(F)cc2)NC(=O)N(CC(=O)N2CCc3ccccc32)C1=O (centres undefined) | . | . | / | . | .
COc1ccccc1/C=N/NC(=O)c1c(-c2ccccc2)noc1C | . | . | / | . | /
CCNC(=O)c1c(NC(C)=O)sc2c1CCCC2 | . | . | . | . | .
Cc1cc2c(c(=O)n1CCc1ccccc1)C(c1ccco1)C(C#N)=C(N)O2 (centres undefined) | . | . | . | . | .
Cc1nnc(SC(C(=O)Nc2ccc(Cl)c([N+](=O)[O-])c2)c2ccccc2)[nH]c1=O (centres undefined) | . | . | . | 62 | .
COc1ccc(NC(=O)c2cccs2)cc1C(=O)N1CCN(c2ccccc2)CC1 | . | . | . | / | .
COc1ccc(-c2cc(C(F)(F)F)nc(SCC(=O)NCCN3CCOCC3)n2)cc1OC | . | . | . | . | .
Clc1cccc(Cl)c1/C=C/c1ccn[nH]1 | . | . | . | . | .
COc1ccc(C2=CC(=O)CC(C)(C)C2)cc1OC | . | . | . | . | .
N#CCC(=O)Nc1nc(-c2ccc3c(c2)OCCO3)cs1 | . | . | . | 74 | .
CCCC(O)(c1ccc(Cl)cc1)C(CN1CCOCC1)c1ccc(Cl)cc1 (centres undefined) | . | / | . | . | 79
CC(=O)c1cccc(Nc2nc(-c3sc(C)nc3C)cs2)c1 | . | . | . | . | 71
CS(=O)(=O)N(Cc1ccccc1Cl)c1ccc(C(=O)N2CCCC2)cc1 | . | . | . | / | .
Cc1cccc(N2C(=O)N3[C@H](c4ccc(Br)cc4)[C@@H]4C(=O)N(C(C)(C)C)C(=O)[C@@H]4[C@]3(C)C2=O)c1 | . | . | 60 | . | .
N#CCCn1cc(C(=O)O)c(-c2ccc3ccccc3c2)n1 | . | . | . | . | .
O=c1cc(CN2CCN(c3ccc(F)cc3)CC2)c2cc3c(cc2o1)CCCC3 | . | / | . | . | 71
CN(C)CCCN(C(=O)c1ccc2ccccc2c1)c1nc2cc3c(cc2s1)OCO3 | . | . | . | . | .
O=[N+]([O-])c1cccc(S(=O)(=O)Nc2ccc(Cc3ccncc3)cc2)c1 | . | . | / | . | /
CS(=O)(=O)c1cccc(C(=O)Nc2ccc3c(c2)OCCCO3)c1 | . | . | . | . | .
OCCCc1cn(Cc2ccccc2)c2ccccc12 | . | / | . | 56 | .
SMILES | dFosB activator | CAL PDZ FP-1 | SR-BI DiI-HDL act | CAL PDZ FP-2 | SR-BI DiI inh
CC(=O)c1ccc(-c2ccc(C(=O)NCC3CCCO3)o2)cc1 (centres undefined) | . | . | . | . | .
O=C(/C=C/c1ccco1)NCc1ccc2c(c1)OCO2 | . | . | . | . | .
CCC1(c2ccccc2)ON(c2c(Br)cccc2Br)C1=O (centres undefined) | . | . | . | . | .
Cc1nc2ccccc2c(=O)n1/N=C/c1ccccc1 | . | . | . | . | .
Cc1nc(NC(=O)/C=C/c2ccccc2)sc1C(=O)Nc1ccccc1 | . | . | . | . | 76
Cc1ccc(-c2nc(N/N=C/c3ccccc3[N+](=O)[O-])c3ccccc3n2)cc1 | . | . | . | / | 87
CC(C)(C)CN1CCNC(=O)C1CC(=O)NCCN1CCCc2ccccc21 (centres undefined) | . | . | . | 55 | .
Cc1cc(C)n2nc(SC(C)C(=O)N(C)c3ccccc3)nc2n1 (centres undefined) | . | . | . | . | .
O=C(c1ccc(Cl)cc1)N1CCC(N2CCC(C(=O)N3CCOCC3)CC2)CC1 | . | . | . | . | .
CNC(=O)c1ccc(-c2sc3nc(N4CCOCC4)c4c(c3c2N)CCCC4)o1 | . | . | . | . | 87
O=C(Nc1cc(Br)ccc1O)c1cnn2c(C(F)F)cc(C3CC3)nc12 | . | . | . | . | 77

From PubChem
